Drawing on ChEMBL document CHEMBL4229503, “Discovery of novel Syk/PDGFR-α/c-Kit inhibitors as multi-targeting drugs to treat rheumatoid arthritis” (Bioorg Med Chem, 2018), this text covers solubility, Activity and IC50 for 16 compounds.

SMILES strings stand for the structures. Converted amounts (≈) assume the structure as drawn.

Series [1] in a line: Solubility of the compound in water after 24 hrs by HPLC method. The series is classed as physicochemical.
The test system of series [2] is BMMC. In words: Antiinflammatory activity against BALB/c mouse BMMC assessed as reduction in TNFalpha levels incubated for 30 mins measured after 48 hrs by ELISA. It counts as functional, cell-based. In short, it runs like this:
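BALB/c mouse bone-marrow mast cells were grown in RPMI 1640 with 1% non-essential amino acids and 10% FBS at 37 °C under 5% CO2. Cells were seeded at 2 × 10^4 cells/well in 6-well plates and given compound or vehicle for 30 min. Supernatant TNF-α was read by ELISA after 48 h.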
For orientation: An ELISA detects its analyte on a solid surface through an enzyme-linked reagent.

For series [3], the system named is BMMC. Nature of the series: Antiproliferative activity against BALB/c mouse BMMC after 48 hrs by MTT assay.
Series [4] is filed under the species Homo sapiens. Nature of the series: Antiinflammatory activity against rheumatoid arthritis patient-derived HFLS assessed as reduction in IL-6 levels incubated for 30 mins measured after 72 hrs by ELISA. It counts as functional. In short, it runs like this: (§1)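 RA patient synovial fibroblasts were kept in high-glucose DMEM with 10% FBS at 37 °C under 5% CO2 and used after 3 passages. Cells were seeded at 2 × 10^4 cells/well in 6-well plates and given compound or vehicle for 30 min. IL-6 and MMP-3 in the supernatant were read by ELISA after 72 h.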

In series [5] the target is Mast/stem cell growth factor receptor Kit (Homo sapiens, UniProt P10721). Nature of the series: Inhibition of c-kit (unknown origin) using FAM-labeled peptide as substrate preincubated for 10 mins followed by substrate addition measured after 25 mins. The method in brief:
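Enzyme was preincubated with compound for 10 min at room temperature, then FAM-labeled peptide with ATP was added for 25 min at 28 °C. After an EDTA stop, the plate was read on a Caliper. IC50 came from non-linear curve fit.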

A short description of series [6]: Antiproliferative activity against rheumatoid arthritis patient-derived HFLS after 72 hrs by MTT assay. The series is classed as functional, Homo sapiens. The method in brief:
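RA synovial fibroblasts (DMEM, 10% FBS, passage 3) were seeded at 2 × 10^4 cells/well. Compound was given at graded concentrations against an untreated control for 72 h at 37 °C, 5% CO2. MTT was then added for 4 h and absorbance read at 450 nm. IC50 came from non-linear regression of 6-point dose-response curves.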
In general terms: Formazan colour is commonly taken as a measure of viable cells.

For series [7], the species on record is Homo sapiens. In words: Antiinflammatory activity against rheumatoid arthritis patient-derived HFLS assessed as reduction in MMP-3 levels incubated for 30 mins measured after 72 hrs by ELISA. The series is classed as functional. In short, it runs like this:
as §1

Series [8] concerns the target Platelet-derived growth factor receptor alpha (Homo sapiens, UniProt P16234). In words: Inhibition of PDGFRalpha (unknown origin) using FAM-labeled peptide as substrate preincubated for 10 mins followed by substrate addition measured after 25 mins.

Mast/stem cell growth factor receptor Kit, sequence (P10721 whole entry): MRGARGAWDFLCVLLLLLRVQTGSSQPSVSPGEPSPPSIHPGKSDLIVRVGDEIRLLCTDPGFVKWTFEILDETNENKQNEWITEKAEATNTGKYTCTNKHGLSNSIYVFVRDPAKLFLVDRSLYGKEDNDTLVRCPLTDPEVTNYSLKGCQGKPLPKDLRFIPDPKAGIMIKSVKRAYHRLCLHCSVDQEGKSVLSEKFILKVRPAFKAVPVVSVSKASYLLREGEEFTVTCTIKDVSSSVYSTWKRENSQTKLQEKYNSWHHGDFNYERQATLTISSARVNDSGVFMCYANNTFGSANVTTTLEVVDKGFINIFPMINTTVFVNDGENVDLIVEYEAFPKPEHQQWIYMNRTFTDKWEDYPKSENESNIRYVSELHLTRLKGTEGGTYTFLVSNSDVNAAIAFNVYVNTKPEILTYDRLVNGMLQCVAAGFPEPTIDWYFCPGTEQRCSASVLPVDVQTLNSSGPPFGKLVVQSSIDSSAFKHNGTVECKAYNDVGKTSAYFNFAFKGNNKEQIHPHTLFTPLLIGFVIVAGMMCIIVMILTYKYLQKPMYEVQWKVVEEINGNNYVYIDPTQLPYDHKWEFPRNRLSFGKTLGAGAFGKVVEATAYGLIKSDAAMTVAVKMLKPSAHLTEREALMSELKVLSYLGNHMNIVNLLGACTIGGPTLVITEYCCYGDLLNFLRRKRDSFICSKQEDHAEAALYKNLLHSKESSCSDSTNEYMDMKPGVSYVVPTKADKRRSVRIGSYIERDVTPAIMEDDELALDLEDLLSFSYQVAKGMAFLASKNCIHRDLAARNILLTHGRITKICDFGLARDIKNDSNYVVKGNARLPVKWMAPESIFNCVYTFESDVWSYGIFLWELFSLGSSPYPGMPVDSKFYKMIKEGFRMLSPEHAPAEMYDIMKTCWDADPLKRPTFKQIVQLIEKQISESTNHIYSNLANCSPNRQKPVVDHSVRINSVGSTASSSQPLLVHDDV
Platelet-derived growth factor receptor alpha, sequence (P16234 whole entry): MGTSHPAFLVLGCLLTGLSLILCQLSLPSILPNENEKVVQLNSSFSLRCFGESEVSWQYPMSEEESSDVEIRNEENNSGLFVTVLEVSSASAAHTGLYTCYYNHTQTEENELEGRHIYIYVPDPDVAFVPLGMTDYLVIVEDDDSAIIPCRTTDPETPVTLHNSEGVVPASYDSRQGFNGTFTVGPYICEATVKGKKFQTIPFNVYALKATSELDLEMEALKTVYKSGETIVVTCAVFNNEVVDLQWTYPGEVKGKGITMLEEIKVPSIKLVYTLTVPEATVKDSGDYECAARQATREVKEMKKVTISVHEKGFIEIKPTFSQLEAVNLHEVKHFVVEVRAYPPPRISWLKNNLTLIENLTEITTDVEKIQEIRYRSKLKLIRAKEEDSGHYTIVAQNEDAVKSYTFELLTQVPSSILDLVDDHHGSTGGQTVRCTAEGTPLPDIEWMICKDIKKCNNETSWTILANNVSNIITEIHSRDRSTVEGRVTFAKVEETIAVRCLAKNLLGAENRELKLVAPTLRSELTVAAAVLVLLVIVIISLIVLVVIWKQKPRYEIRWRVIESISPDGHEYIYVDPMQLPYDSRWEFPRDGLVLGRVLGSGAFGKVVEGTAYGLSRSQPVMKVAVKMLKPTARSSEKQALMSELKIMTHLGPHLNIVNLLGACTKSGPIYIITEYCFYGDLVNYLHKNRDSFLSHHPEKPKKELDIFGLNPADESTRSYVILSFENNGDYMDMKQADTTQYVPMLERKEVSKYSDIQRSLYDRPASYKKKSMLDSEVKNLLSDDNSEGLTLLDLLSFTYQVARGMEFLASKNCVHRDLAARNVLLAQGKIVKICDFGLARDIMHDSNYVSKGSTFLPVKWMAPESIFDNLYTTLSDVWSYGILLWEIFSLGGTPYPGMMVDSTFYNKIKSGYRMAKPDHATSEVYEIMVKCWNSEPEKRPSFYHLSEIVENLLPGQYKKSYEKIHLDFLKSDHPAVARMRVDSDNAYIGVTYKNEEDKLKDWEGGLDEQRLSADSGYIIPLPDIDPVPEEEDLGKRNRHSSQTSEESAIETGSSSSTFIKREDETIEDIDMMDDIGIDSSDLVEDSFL

Usually solubility stands for the dissolved amount per volume that the medium holds. A higher solubility goes with a readily soluble substance. As usually defined, the IC50 is the point on the concentration scale where inhibition reaches its midpoint. `COc1cc(Nc2nc(N3CCC(NC(=O)c4ccc(C(=O)O)cn4)C3)nc3c2COC3)cc(OC)c1` (centres undefined) registered a solubility at 24 h in series [1] of 167 µg/mL (≈ 330 µM). In addition, the Activity entry with BMMC [2], in the series listed under Homo sapiens [4] and in the series listed under Homo sapiens [7] was “Dose-dependent effect” each time. Further, the IC50 is 2 µM in the series with BMMC [3], 18.6 µM in series [5] and 3.2 µM in series [6].
`O=C(O)c1ccc(C(=O)NC2CCN(c3nc4c(c(Nc5ccc6c(c5)OCCO6)n3)COC4)C2)nc1` (centres undefined): the IC50 in series [5] was 49.2 µM; in series [8] it was more than 50 µM.
Take `Cc1ccc(Nc2nc(N3CCC(NC(=O)c4ccc(C(=O)O)cn4)C3)nc3c2COC3)cc1` (centres undefined): the IC50 in series [5] and in series [8] was more than 50 µM each time.
`COc1ccc(Nc2nc(N3CCC(NC(=O)c4ccc(C(=O)O)cc4)C3)nc3c2CCC3)cc1OC` (centres undefined): in series [1], the solubility at 24 h was 86 µg/mL (≈ 171 µM).
Regarding `COc1cc(Nc2nc(N3CCC(NC(=O)c4ccc(C(=O)O)cn4)C3)nc3c2COC3)cc(OC)c1OC` (centres undefined), the values for the IC50 (in the series on BMMC [3]; in series [5]; in series [6]) were 21.1 µM, 31.3 µM and 31 µM, respectively.
As to `CCCCCNc1nc(N2CCC(NC(=O)c3ccc(C(=O)O)cn3)C2)nc2c1COC2` (centres undefined), the IC50 in series [5] and in series [8] was more than 50 µM each time.
With `COc1ccc(Nc2nc(N3CCC(NC(=O)c4ccc(C(=O)O)cn4)C3)nc3c2COC3)cc1OC` (centres undefined), the IC50 in series [5] is more than 50 µM.
In the case of `CCOCCCNc1nc(N2CCC(NC(=O)c3ccc(C(=O)O)cn3)C2)nc2c1COC2` (centres undefined), the IC50 in series [5] and in series [8] was more than 50 µM in each case.
`Cc1ccc(Nc2nc(N3CCC(NC(=O)c4ccc(C(=O)O)cn4)C3)nc3c2COC3)cc1C` (centres undefined): the IC50 in series [5] was more than 50 µM; in series [6] it was 11.2 µM; in series [8] it was more than 50 µM.
Take `O=C(O)c1ccc(C(=O)NC2CCN(c3nc4c(c(NC5CCCCC5)n3)COC4)C2)nc1` (centres undefined): the IC50 was more than 50 µM in series [5], 5.4 µM in series [6] and more than 50 µM in series [8].
Regarding `CCCCCCCNc1nc(N2CCC(NC(=O)c3ccc(C(=O)O)cn3)C2)nc2c1COC2` (centres undefined), the Activity entry in the series on BMMC [2] is “Dose-dependent effect”. Moreover, the IC50 in the series with BMMC [3] was 13 µM; in series [5] it was 25.8 µM; in series [6], 8.1 µM; in series [8], more than 50 µM.
On to `CCCCCCNc1nc(N2CCC(NC(=O)c3ccc(C(=O)O)cn3)C2)nc2c1COC2` (centres undefined), for which the Activity result in the series filed under Homo sapiens [4] and in the series listed under Homo sapiens [7] was “Dose-dependent effect” throughout. Also, the IC50 in series [5] is more than 50 µM; in series [6], 4 µM; in series [8], more than 50 µM.
For the compound `CCc1ccc(Nc2nc(N3CCC(NC(=O)c4ccc(C(=O)O)cn4)C3)nc3c2COC3)cc1` (centres undefined), the IC50 was more than 50 µM in series [5], 9.4 µM in series [6] and more than 50 µM in series [8].
Regarding `COc1ccc(Nc2nc(N3CCC(NC(=O)c4ccc(C(=O)O)cn4)C3)nc3c2COC3)cc1` (centres undefined), the IC50 in series [5] and in series [8] was more than 50 µM in each case.
On to `Cc1ccc(NC(=O)c2ccc(CN3CCN(C)CC3)cc2)cc1Nc1nc(-c2cccnc2)cs1` [MASITINIB], for which the IC50 in the series with BMMC [3] amounted to 0.1 µM.
Turning to `COCCCNc1nc(N2CCC(NC(=O)c3ccc(C(=O)O)cn3)C2)nc2c1COC2` (centres undefined), the IC50 in series [5] and in series [8] was more than 50 µM throughout.
